The target of data set [1] is T1, Prostaglandin G/H synthase 2 (Homo sapiens, UniProt P35354).
T1 sequence (P35354 whole entry): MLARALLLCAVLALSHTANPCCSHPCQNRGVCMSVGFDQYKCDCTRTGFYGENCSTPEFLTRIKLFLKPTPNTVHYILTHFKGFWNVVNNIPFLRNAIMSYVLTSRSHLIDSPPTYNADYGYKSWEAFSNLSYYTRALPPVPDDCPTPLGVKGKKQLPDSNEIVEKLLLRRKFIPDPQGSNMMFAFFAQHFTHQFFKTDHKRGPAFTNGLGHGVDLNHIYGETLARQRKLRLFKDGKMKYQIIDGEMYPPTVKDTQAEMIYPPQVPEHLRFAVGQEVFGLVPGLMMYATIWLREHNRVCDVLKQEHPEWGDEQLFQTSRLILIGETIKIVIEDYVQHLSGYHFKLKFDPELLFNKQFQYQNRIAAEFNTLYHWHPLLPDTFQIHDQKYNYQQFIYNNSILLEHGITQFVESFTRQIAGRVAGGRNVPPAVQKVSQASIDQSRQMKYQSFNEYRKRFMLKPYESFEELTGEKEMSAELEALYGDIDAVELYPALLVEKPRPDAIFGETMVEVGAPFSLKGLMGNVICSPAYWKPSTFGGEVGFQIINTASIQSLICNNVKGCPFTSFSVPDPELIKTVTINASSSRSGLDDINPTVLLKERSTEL
The data set is described as follows: Inhibition of human whole blood COX-2 assessed as production of PGE2 after 24 hrs by EIA.

A short description of data set [2]: Membrane permeabilization activity assessed as release of calcein from liposomes after 10 mins by fluorescence assay. The class given is physicochemical. The conditions noted are these: calcein-loaded liposomes, probe calcein. Summed up:
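Egg PC liposomes made by reversed-phase evaporation with 100 mM calcein (pH 7.4), washed free of untrapped dye in 10 mM phosphate buffer pH 6.8 with 150 mM NaCl. Diluted liposomes incubated with compound for 10 min at 30 °C; water as control. Calcein release read by fluorescence, excitation 490 nm, emission 520 nm.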

Data set [3] addresses Prostaglandin G/H synthase 1 (Homo sapiens, UniProt P23219). The data set is described as follows: Inhibition of human whole blood COX-1 assessed as production of TXB2 after 24 hrs by EIA.
The test system of data set [4] is Rattus norvegicus. The data set is described as follows: Inhibition of PGE2 production in carrageenan-induced Wistar rat foot-pad at 13 mg/kg, po administered 1 hr before carrageenan challenge by EIA. Also noted: dose 13 mg/kg. Format: functional, organism-based.
Data set [5] concerns Rattus norvegicus. The data set is described as follows: Reduction in PGE2 levels in fasted Wistar rat stomach at 50 to 67 mg/kg, po measured after 8 hrs. The class given is functional, organism-based. Summed up: (§1)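 Male Wistar rats (6 weeks, 180–200 g) fasted 18 h, then dosed orally with NSAIDs. Killed 8 h later and stomachs removed. Gastric PGE2 measured by EIA.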
The test system of data set [6] is Rattus norvegicus. The data set is described as follows: Antiinflammatory activity in Wistar rat assessed as inhibition of carrageenan-induced foot-pad edema at 13 mg/kg, po administered 1 hr before carrageenan challenge measured after 3 to 6 hrs by plethysmometer. Also noted: dose 13 mg/kg. The class given is functional, organism-based. The method in brief:
(§2)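 Male Wistar rats (6 weeks, 180–200 g) given NSAIDs orally; 1 h later 100 μL of 1% carrageenan injected intradermally into the left hindpaw.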

Data set [7] deals with Rattus norvegicus. Put plainly: Ulcerogenicity in fasted Wistar rat assessed as damage in gastric mucosa at 50 to 67 mg/kg, po measured after 8 hrs. The conditions noted are these: in vivo. The class given is toxicity, organism-based. Also noted: dose 50-67 mg/kg, route oral. Summed up: (§3)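 Male Wistar rats (6 weeks, 180–200 g) fasted 18 h before oral NSAID dosing. Stomachs removed 8 h later. A blinded observer measured the area of each mucosal lesion in mm²; areas were summed into a gastric lesion index.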

In data set [8] the test system is Rattus norvegicus. Put plainly: Ulcerogenicity in fasted Wistar rat assessed as damage in gastric mucosa at 40 to 50 mg/kg, po measured after 8 hrs. Format: toxicity, organism-based. The arrangement: dose 40-50 mg/kg, route oral. The conditions noted are these: in vivo. The method in brief: as §3
In data set [9] the test system is Rattus norvegicus. Put plainly: Antiinflammatory activity in Wistar rat assessed as inhibition of carrageenan-induced foot-pad edema at 10 mg/kg, po administered 1 hr before carrageenan challenge measured after 3 to 6 hrs by plethysmometer. Format: functional, organism-based. The arrangement: dose 10 mg/kg. The method in brief:
as §2
(The carrageenan paw model is a standard test of acute inflammation.)

Data set [10] relates to Rattus norvegicus. The data set is described as follows: Reduction in PGE2 levels in fasted Wistar rat stomach at 40 to 50 mg/kg, po measured after 8 hrs. Format: functional, organism-based. The method in brief: as §1
The test system of data set [11] is Rattus norvegicus. The data set is described as follows: Inhibition of PGE2 production in carrageenan-induced Wistar rat foot-pad at 10 mg/kg, po administered 1 hr before carrageenan challenge by EIA. Format: functional, organism-based. Also noted: dose 10 mg/kg.

Activity calls are given as the source filed them. The calls are words filed in the database; no cut-off is given here.

What is called IC50 is the point on the concentration scale where inhibition reaches its midpoint. By EC50 is commonly meant the midpoint of the concentration-response curve.

Sequence of Prostaglandin G/H synthase 1 (P23219 whole entry): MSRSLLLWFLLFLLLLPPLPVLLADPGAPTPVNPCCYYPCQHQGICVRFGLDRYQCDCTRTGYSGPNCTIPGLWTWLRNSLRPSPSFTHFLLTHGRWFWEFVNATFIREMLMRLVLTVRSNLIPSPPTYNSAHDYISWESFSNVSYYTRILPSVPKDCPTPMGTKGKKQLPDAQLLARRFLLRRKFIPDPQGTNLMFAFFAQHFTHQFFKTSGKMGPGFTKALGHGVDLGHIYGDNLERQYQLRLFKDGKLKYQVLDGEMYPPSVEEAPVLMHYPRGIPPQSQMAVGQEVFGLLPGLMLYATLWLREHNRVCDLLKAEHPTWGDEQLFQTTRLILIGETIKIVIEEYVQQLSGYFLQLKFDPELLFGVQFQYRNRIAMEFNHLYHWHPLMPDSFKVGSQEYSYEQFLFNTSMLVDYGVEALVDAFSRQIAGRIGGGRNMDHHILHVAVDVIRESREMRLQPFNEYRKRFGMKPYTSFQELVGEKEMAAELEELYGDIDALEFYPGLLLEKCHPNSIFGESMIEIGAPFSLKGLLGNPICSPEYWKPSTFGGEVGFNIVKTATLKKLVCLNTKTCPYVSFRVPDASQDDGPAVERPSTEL

As to `CC(C(=O)O)c1ccc(CC2CCCC2=O)cc1-c1ccc(OC(F)(F)F)cc1` (stereo not drawn), the IC50 in data set [1] was greater than 1000 µM; in [3] it was 515 µM. In addition, in [2], the EC50 at 10 min is 6 mM.
Take `CC(C(=O)O)c1ccc(CC2CCCC2=O)c(-c2ccccc2)c1` (stereo not drawn): the IC50 was 290 µM in [1] and 54 µM in data set [3]. Moreover, the concentration for a half-maximal effect (EC50) at 10 min in data set [2] is less than 100 mM.
For `CC(C(=O)O)c1ccc(CC2CCCC2=O)cc1I` (stereo not drawn), the results for the IC50 in data set [1] and in data set [3] were 540 µM and 270 µM, respectively.
On to `CSc1ccc(-c2cc(CC3CCCC3=O)ccc2C(C)C(=O)O)cc1` (stereo not drawn), for which the IC50 was determined as 150 µM in [1] and 575 µM in data set [3]. Moreover, in data set [2], the 50% effective concentration (EC50) at 10 min was less than 100 mM.
Taken in the same sequence, the figures for `CC(C(=O)O)c1ccc(CC2CCCC2=O)c(-c2ccc(F)cc2)c1` (stereo not drawn) were 36 µM, 174 µM and less than 100 mM.
On to `COc1ccc(-c2cc(C(C)C(=O)O)ccc2CC2CCCC2=O)cc1` (stereo not drawn), for which the IC50 in data set [1] is greater than 1000 µM; in [3] it was 800 µM. In [2], the EC50 at 10 min is less than 100 mM.
Take `CC(C(=O)O)c1ccc(CC2CCCC2=O)c(-c2ccc(C(=O)O)cc2)c1` (stereo not drawn): the IC50 in [1] and in data set [3] was greater than 1000 µM in each case.
As to `CC(C(=O)O)c1ccc(CC2CCCC2=O)c(Br)c1` (stereo not drawn), the results for the IC50 in [1] and in [3] were 23 µM and 49 µM, respectively. Besides, the concentration giving a half-maximal response (EC50) at 10 min in data set [2] was less than 100 mM.
Taken in the same sequence, the figures for `CSc1ccc(-c2cc(C(C)C(=O)O)ccc2CC2CCCC2=O)cc1` (stereo not drawn) were greater than 1000 µM, 758 µM and less than 10 mM.
In the case of `CC(C(=O)O)c1ccc(CC2CCCC2=O)c(-c2ccc(OC(F)(F)F)cc2)c1` (stereo not drawn), the IC50 turned out to be 72 µM in data set [1] and 460 µM in data set [3]. Further, the 50% effective concentration (EC50) at 10 min in data set [2] is less than 10 mM.
For `Cc1ccc(-c2cc(CC3CCCC3=O)ccc2C(C)C(=O)O)cc1` (stereo not drawn), in that order: 540 µM, 470 µM and less than 100 mM.
Consider `CC(C(=O)O)c1ccc(CC2CCCC2=O)cc1-c1ccc(F)cc1` (stereo not drawn), for which the figures for the half-inhibitory concentration (IC50) in [1] and in data set [3] were 36 µM and 174 µM, respectively. Moreover, the 50% effective concentration (EC50) at 10 min in [2] was 20 mM.
In the case of `CC(C(=O)O)c1ccc(CC2CCCC2=O)cc1-c1ccc(C(=O)O)cc1` (stereo not drawn), the IC50 is 76 µM in data set [1] and greater than 1000 µM in data set [3]. The EC50 at 10 min in [2] is less than 10 mM.
Take `CC(C(=O)[O-])c1ccc(CC2CCCC2=O)cc1-c1ccc(O)cc1.[Na+]` (stereo not drawn): the inhibition entry in the data set on Rattus norvegicus [4] and in the data set with Rattus norvegicus [5] was “Active” each time. The IC50 in data set [1] stood at 11 µM; in [3], 326 µM. In addition, the concentration giving a half-maximal response (EC50) at 10 min in [2] was 25 mM. For the same compound, in the data set with Rattus norvegicus [6], the outcome was Active. Further, in the data set with Rattus norvegicus [7], the Activity entry is reported as “Non-toxic”.
With `CC(C(=O)O)c1ccc(C[C@H]2CCC[C@@H]2O)cc1-c1ccc(O)cc1` (mixture of isomers), the IC50 in [1] was found to be 20 µM; in [3], 650 µM.
For `CC(C(=O)O)c1ccc(CC2CCCC2=O)cc1Cl` (stereo not drawn), the 50% inhibitory concentration (IC50) in data set [1] stood at 2 µM; in [3], 4 µM. Besides, in [2], the EC50 at 10 min is 100 mM.
In the case of `CC(C(=O)O)c1ccc(CC2CCCC2=O)c(-c2ccc(O)cc2)c1` (stereo not drawn), the IC50 in [3] is greater than 1000 µM.
In the case of `COc1ccc(-c2cc(CC3CCCC3=O)ccc2C(C)C(=O)O)cc1` (stereo not drawn), the half-inhibitory concentration (IC50) came to 430 µM in [1] and 74 µM in data set [3]. For the same compound, the EC50 at 10 min in data set [2] was less than 100 mM.
Regarding `Cc1ccc(-c2cc(C(F)(F)F)nn2-c2ccc(S(N)(=O)=O)cc2)cc1` [CELECOXIB], the EC50 at 10 min in data set [2] was 0.09 mM.
`Cc1ccc(-c2cc(C(C)C(=O)O)ccc2CC2CCCC2=O)cc1` (stereo not drawn): the IC50 is 420 µM in data set [1] and 56 µM in [3]. Also, the EC50 at 10 min in data set [2] is less than 100 mM.
On to `CC(C(=O)O)c1ccc(C[C@H]2CCC[C@H]2O)cc1-c1ccc(O)cc1` (mixture of isomers), for which the IC50 in data set [1] came to 17 µM; in data set [3] it was 47 µM.
On to `CC(C(=O)O)c1ccc(CC2CCCC2=O)cc1-c1ccccc1` (stereo not drawn), for which the concentration for half-maximal inhibition (IC50) in data set [1] is 70 µM; in [3], 310 µM. In addition, the half-maximal effective concentration (EC50) at 10 min in data set [2] was less than 100 mM.
Consider `CC(C(=O)[O-])c1ccc(CC2CCCC2=O)cc1.[Na+]` (stereo not drawn) [LOXOPROFEN SODIUM], for which, in the data set on Rattus norvegicus [8], the Activity entry is “Dose-dependent effect”. Further, the outcome with Rattus norvegicus [9] was Active. Moreover, the inhibition result in the data set with Rattus norvegicus [10] and in the data set with Rattus norvegicus [11] was “Active” each time.
With `CC(C(=O)O)c1ccc(CC2CCCC2=O)cc1[N+](=O)[O-]` (stereo not drawn), the half-maximal inhibitory concentration (IC50) is 49 µM in data set [1] and 93 µM in [3].

(Values after ChEMBL document CHEMBL1811892, “Synthesis and biological evaluation of loxoprofen derivatives” (Bioorg Med Chem, 2011).)
